In assay [1] the test system is DU-145. As to the kind of experiment: Growth inhibition of human DU145 cells after 96 hrs by trypan blue exclusion assay. The assay is classed as functional. As to conditions: DU-145, 96 h.
The subject of assay [2] is K562. As to the kind of experiment: Growth inhibition of human K562 cells expressing p210Bcr/Abl after 96 hrs by trypan blue exclusion assay. In kind it is functional, cell-based. Particulars: K562, 96 h. A digest of the protocol: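 K562 cells were kept in RPMI with 10% FBS and penicillin–streptomycin at 37 °C under 5% CO2. Cells were seeded at 1 × 10^5 cells/mL with a range of compound concentrations, using DMSO as the negative control. After 96 h, viability was counted by Trypan blue exclusion and expressed as percent of DMSO control to derive GI50.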

Structures are written as SMILES.

One may read the GI50 as the concentration at which growth is held to half of that of the control. Lower therefore signals greater sensitivity of the cells. As to `O=C(/C(=C\c1ccc(F)c([N+](=O)[O-])c1)S(=O)(=O)c1ccc(Br)cc1)c1ccc(Br)cc1`, the GI50 in assay [1] stood at 25 µM; in assay [2] it was 10 µM.

On to `COc1ccccc1/C=C(\C(=O)c1ccc(Br)cc1)S(=O)(=O)c1ccc(C)cc1`, for which the GI50 in assay [1] and in assay [2] was 1 µM in each case.

As to `Cc1ccc(CS(=O)(=O)/C(=C/c2ccc(Br)cc2)C(=O)c2ccc(Cl)cc2)cc1`, the GI50 came to 25 µM in assay [1] and 10 µM in assay [2].

For the compound `CN(C)c1ccc(/C=C(/SCc2ccc(F)cc2)C(=O)c2ccc(Br)cc2)cc1`, the GI50 was found to be 50 µM in assay [1] and 1 µM in assay [2].

On to `O=C(/C(=C\c1ccc(O)c([N+](=O)[O-])c1)SCc1ccc(Br)cc1)c1ccc(C(F)(F)F)cc1`, for which the GI50 is 10 µM in assay [1] and 1 µM in assay [2].

As to `Cc1ccc(S/C(=C/c2ccc(Oc3ccccc3)cc2)C(=O)c2ccc(Cl)cc2)cc1`, the GI50 in assay [1] and in assay [2] was 10 µM throughout.

For the compound `Cc1ccc(C)c(/C=C(\C(=O)c2ccc(Cl)cc2)S(=O)(=O)Cc2ccc(Cl)cc2)c1`, the GI50 in assay [1] and in assay [2] was 10 µM in each case.

As for `Cc1cc(C)cc(/C=C(/Sc2ccc(Br)cc2)C(=O)c2ccc(Cl)cc2)c1`, the 50% growth inhibitory concentration (GI50) is 10 µM in assay [1] and 1 µM in assay [2].

For the compound `O=C(/C(=C\c1ccc(Cl)c([N+](=O)[O-])c1)S(=O)(=O)c1ccc(Br)cc1)c1ccc(Br)cc1`, the GI50 is 10 µM in assay [1] and 1 µM in assay [2].

In the case of `O=C(/C(=C\c1cccc(Cl)c1Cl)SCc1ccc(Cl)cc1)c1ccc(Cl)cc1`, the GI50 in assay [1] was determined as 10 µM; in assay [2], 1 µM.

As to `COc1ccc(S/C(=C/c2ccc(Br)cc2)C(=O)c2ccc(Br)cc2)cc1`, the values for the GI50 in assay [1] and in assay [2] were 20 µM and 6 µM, respectively.

As to `Cc1ccc(S/C(=C/c2cc([N+](=O)[O-])ccc2F)C(=O)c2ccc(Cl)cc2)cc1`, the values for the GI50 in assay [1] and in assay [2] were 10 µM and 1 µM, respectively.

Take `O=C(/C(=C\OCc1ccccc1)S(=O)(=O)c1ccccc1Cl)c1ccc(Cl)cc1`: the concentration for 50% growth inhibition (GI50) in assay [1] and in assay [2] was 1 µM each time.

Regarding `O=C(/C(=C\c1c(O)cc(O)cc1O)SCc1ccc(Cl)cc1Cl)c1ccc(Cl)cc1`, the GI50 in assay [1] was 25 µM; in assay [2] it was > 100 µM.

For `O=C(C(=Cc1ccc(Br)cc1)SCc1ccccc1Cl)c1ccc(Cl)cc1`, the results for the GI50 in assay [1] and in assay [2] were 10 µM and 1 µM, respectively.

Take `O=C(/C(=C\c1ccc(O)cc1O)Sc1ccccc1Br)c1ccc(Cl)cc1`: the GI50 in assay [1] and in assay [2] was 50 µM throughout.

Turning to `Cc1ccc(/C=C(\C(=O)c2ccc(Cl)cc2)S(=O)(=O)Cc2ccc(Cl)cc2Cl)s1`, the 50% growth inhibitory concentration (GI50) in assay [1] came out at 10 µM; in assay [2], 25 µM.

With `Cc1ccc(S/C(=C/c2c[nH]c3ccc(Cl)cc23)C(=O)c2ccc(Br)cc2)cc1`, the GI50 in assay [1] and in assay [2] was 1 µM each time.

`COc1ccc(/C=C(/Sc2ccc(Br)cc2)C(=O)c2ccc(Cl)cc2)cc1`: the GI50 in assay [1] is 50 µM; in assay [2], 1 µM.

Turning to `Cc1ccc(S(=O)(=O)/C(=C/c2cc(C)ccc2C)C(=O)c2ccc(Cl)cc2)cc1`, the GI50 in assay [1] and in assay [2] was 1 µM in each case.

On to `Cc1ccc(CS/C(=C/c2ccccc2Br)C(=O)c2ccc(Cl)cc2)cc1`, for which the GI50 in assay [1] and in assay [2] was 10 µM in each case.

Consider `O=C(/C(=C\c1ccc(Br)cc1)S(=O)(=O)c1ccccc1Br)c1ccc(Br)cc1`, for which the GI50 in assay [1] and in assay [2] was 1 µM throughout.

For `O=C(/C(=C\c1ccc(O)cc1)SCc1ccc(F)cc1)c1ccc(Br)cc1`, the GI50 amounted to 10 µM in assay [1] and 1 µM in assay [2].

For `CN(C)c1ccc(/C=C(/SCc2ccc(F)cc2)C(=O)c2ccc(Cl)cc2)cc1`, the results for the GI50 in assay [1] and in assay [2] were 50 µM and 1 µM, respectively.

As for `O=C(/C(=C\c1ccc(Oc2ccccc2)cc1)Sc1ccc(Br)cc1)c1ccc(Br)cc1`, the GI50 in assay [1] and in assay [2] was 50 µM in each case.

Turning to `COc1ccc(S/C(=C/c2ccc(Cl)cc2Cl)C(=O)c2ccc(Br)cc2)cc1`, the GI50 in assay [1] and in assay [2] was 1 µM in each case.

As to `O=C(/C(=C\c1ccc([N+](=O)[O-])c(O)c1)SCc1ccc(Br)cc1)c1c(F)c(F)c(F)c(F)c1F`, the values for the GI50 in assay [1] and in assay [2] were 10 µM and 1 µM, respectively.

Turning to `COc1ccc(S(=O)(=O)/C(=C/c2ccc(Cl)cc2Cl)C(=O)c2ccc(Br)cc2)cc1`, the GI50 in assay [1] and in assay [2] was 20 µM each time.

For the compound `Cc1ccc(S/C(=C/c2c[nH]c3ccc(Br)cc23)C(=O)c2ccc(Br)cc2)cc1`, the GI50 was found to be 1 µM in assay [1] and 10 µM in assay [2].

As for `CCOc1ccc(/C=C(/SCc2ccc(F)cc2)C(=O)c2ccc(Cl)cc2)cc1OC`, the GI50 in assay [1] and in assay [2] was 1 µM in each case.

For the compound `COc1ccc(/C=C(\C(=O)c2ccc(Cl)cc2)S(=O)(=O)c2ccc(C)cc2)cc1O`, the GI50 in assay [1] and in assay [2] was 1 µM each time.

Turning to `O=C(/C(=C\c1ccc(Cl)cc1)SCc1ccccc1Cl)c1ccc(Cl)cc1`, the figures for the GI50 in assay [1] and in assay [2] were 12 µM and 1 µM, respectively.

For `O=C(/C(=C\c1ccc(Cl)cc1)SCc1ccc(Cl)cc1)c1ccc(Br)cc1`, the GI50 is 10 µM in assay [1] and 1 µM in assay [2].

Take `COc1ccc(/C=C(/SCc2ccc(Cl)cc2)C(=O)c2ccc(Br)cc2)cc1`: the GI50 in assay [1] worked out at 10 µM; in assay [2], 1 µM.

As to `O=C(/C(=C\c1ccc(Br)cc1)S(=O)(=O)Cc1ccc(F)cc1)c1ccc(Cl)cc1`, the GI50 in assay [1] was > 100 µM; in assay [2], 50 µM.

In the case of `O=C(/C(=C\c1ccc(F)c([N+](=O)[O-])c1)SCc1ccc(F)cc1)c1ccc(SCc2ccc(F)cc2)c([N+](=O)[O-])c1`, the GI50 was determined as 25 µM in assay [1] and 1 µM in assay [2].

On to `O=C(/C(=C\c1c[nH]c2ccc(Br)cc12)SCc1ccc(F)cc1)c1ccc(Cl)cc1`, for which the results for the 50% growth inhibitory concentration (GI50) in assay [1] and in assay [2] were 50 µM and 1 µM, respectively.

As for `COc1ccc(/C=C(\C(=O)c2ccc(Br)cc2)S(=O)(=O)c2ccc(Br)cc2)cc1`, the GI50 in assay [1] is 25 µM; in assay [2] it was 10 µM.

Consider `O=C(/C(=C\c1ccc(F)cc1C(F)(F)F)[S+]([O-])Cc1ccc(Cl)cc1)c1ccc(Cl)cc1` (centres undefined), for which the GI50 in assay [1] and in assay [2] was 50 µM each time.

`Cc1ccc(S/C(=C/c2ccc(F)c(C)c2)C(=O)c2ccc(Br)cc2)cc1`: the values for the GI50 in assay [1] and in assay [2] were 25 µM and 1 µM, respectively.

`Cc1ccc(/C=C(\C(=O)c2ccc(Cl)cc2)S(=O)(=O)Cc2ccc(Cl)cc2)s1`: the concentration for 50% growth inhibition (GI50) in assay [1] and in assay [2] was 1 µM throughout.

As for `Cc1ccc(S/C(=C/c2c(O)cc(O)cc2O)C(=O)c2ccc(Br)cc2)cc1`, the GI50 in assay [1] is > 100 µM; in assay [2] it was 50 µM.

Regarding `CC(=O)Oc1ccc(/C=C(\C(=O)c2ccc(Cl)cc2)S(=O)(=O)c2ccc(C)cc2)cc1`, the GI50 is 25 µM in assay [1] and 10 µM in assay [2].

For `O=C(/C(=C\c1ccc([N+](=O)[O-])c(O)c1)Sc1ccc(Br)cc1)c1c(F)c(F)c(F)c(F)c1F`, the GI50 in assay [1] and in assay [2] was 1 µM throughout.

As for `O=C(/C(=C\c1c(O)cc(O)cc1O)SCc1ccc(Cl)cc1)c1ccc(Cl)cc1`, the GI50 in assay [1] and in assay [2] was > 100 µM in each case.

For the compound `COc1ccc(/C=C(/SCc2ccc(Cl)cc2)C(=O)c2ccc(C(=O)O)cc2)cc1`, the GI50 in assay [1] and in assay [2] was 10 µM in each case.

On to `O=C(/C(=C\c1ccccc1OCc1ccccc1)Sc1ccccc1Cl)c1ccccc1Cl`, for which the GI50 in assay [1] and in assay [2] was 50 µM throughout.

As to `COc1ccc(/C=C(\C(=O)c2ccc(Br)cc2)S(=O)(=O)Cc2ccc(Cl)cc2)c(O)c1`, the GI50 in assay [1] and in assay [2] was 10 µM each time.

As to `O=C(/C(=C\c1c(O)cc(O)cc1O)S(=O)(=O)c1ccccc1Br)c1ccc(Cl)cc1`, the GI50 in assay [1] and in assay [2] was 50 µM each time.

As to `COc1ccc(/C=C(/SCc2ccc(F)cc2)C(=O)c2ccc(C(=O)O)cc2)cc1O`, the 50% growth inhibitory concentration (GI50) in assay [1] amounted to 10 µM; in assay [2], 1 µM.

As to `Cc1ccc(S(=O)(=O)/C(=C/c2cccs2)C(=O)c2ccc(Cl)cc2)cc1`, the GI50 turned out to be 25 µM in assay [1] and 50 µM in assay [2].

With `Cc1ccsc1/C=C(/SCc1ccc(Cl)cc1Cl)C(=O)c1ccc(Cl)cc1`, the GI50 in assay [1] came to 10 µM; in assay [2], 50 µM.

Turning to `Cc1ccc(/C=C(/SCc2ccc(F)cc2)C(=O)c2ccc(Cl)cc2)s1`, the GI50 in assay [1] and in assay [2] was > 100 µM each time.

As to `Cc1ccc(C)c(/C=C(/SCc2ccc(Cl)cc2)C(=O)c2ccc(Cl)cc2)c1`, the GI50 in assay [1] and in assay [2] was 10 µM in each case.

In the case of `O=C(/C(=C\c1ccc(Br)c(O)c1)Sc1ccc(Br)cc1)c1ccc(Br)cc1`, the GI50 in assay [1] and in assay [2] was 1 µM throughout.

Consider `Cc1ccc(S/C(=C/c2ccc(N(C)C)cc2)C(=O)c2ccc(Cl)cc2)cc1`, for which the 50% growth inhibitory concentration (GI50) in assay [1] and in assay [2] was > 100 µM in each case.

For `O=C(/C(=C\c1ccc(O)cc1O)SCc1ccc(Cl)cc1)c1ccc(Cl)cc1`, the GI50 in assay [1] and in assay [2] was 50 µM in each case.

`COc1cc(/C=C(\C(=O)c2ccc(Cl)cc2)S(=O)(=O)Cc2ccccc2Cl)cc(OC)c1`: the GI50 is > 100 µM in assay [1] and 50 µM in assay [2].

Consider `O=C(O)c1ccc(C(=O)/C(=C\c2ccc(Br)cc2)SCc2ccc(Br)cc2)cc1`, for which the GI50 in assay [1] and in assay [2] was 1 µM throughout.

For the compound `O=C(/C(=C\c1ccc(O)cc1)S(=O)(=O)Cc1ccc(F)cc1)c1ccc(Br)cc1`, the concentration for 50% growth inhibition (GI50) in assay [1] and in assay [2] was 10 µM in each case.

On to `COc1ccccc1/C=C(\C(=O)c1ccc(Cl)cc1)S(=O)(=O)Cc1ccc(Cl)cc1`, for which the GI50 in assay [1] and in assay [2] was 25 µM each time.

For `Cc1ccc(S(=O)(=O)/C(=C/c2sccc2C)C(=O)c2ccc(Br)cc2)cc1`, the GI50 in assay [1] and in assay [2] was 25 µM in each case.

The values above are taken from ChEMBL document CHEMBL1240409, “Design, synthesis and evaluation of (E)-alpha-benzylthio chalcones as novel inhibitors of BCR-ABL kinase” (Bioorg Med Chem, 2010).
